Source: ChEMBL document CHEMBL1155589, “Use of COMPARE analysis to discover new natural product drugs: isolation of camptothecin and 9-methoxycamptothecin from a new source” (J Nat Prod, 2000)
In brackets after ≈: the same amount, converted by molar mass.

Assays:
Assay type in all cases: functional, organism-based
Saccharomyces cerevisiae [1] = assay: Growth inhibition of RAD52/topoisomerase-1 deficient Saccharomyces cerevisiae RS321 in glucose medium after 48 hrs
Procedure, shortened: (§1)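 Strains: RS321N (rad52 top1) carrying a single-copy plasmid with human TOP1 under the GAL1 promoter; RS321NYCp50 (vector control, tested in galactose); RS322N (rad52). Cells diluted to OD600 0.01 in synthetic minimal medium with glucose or galactose. Compounds added in DMSO (final <1%). Incubated 48 h at 30 °C in a humidified chamber. Read as background-subtracted OD595. Growth decrease relative to drug-free wells, from concentration-response, gave IC50.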

Saccharomyces cerevisiae [2] = assay: Growth inhibition of RAD52 deficient Saccharomyces cerevisiae RS322 in glucose medium after 48 hrs; procedure, shortened: as §1
Saccharomyces cerevisiae [3] = assay: Growth inhibition of RAD52/topoisomerase 1 deficient Saccharomyces cerevisiae RS321N harbouring plasmid containing human topoisomerase 1 in galactose medium after 48 hrs; procedure, shortened: as §1
Saccharomyces cerevisiae [4] = assay: Growth inhibition of RAD52/topoisomerase 1 deficient Saccharomyces cerevisiae RS321N harbouring plasmid containing human topoisomerase 1 in glucose medium after 48 hrs; procedure, shortened: as §1
Saccharomyces cerevisiae [5] = assay: Growth inhibition of Saccharomyces cerevisiae RS321N containing YCp50 vector plasmid after 48 hrs; procedure, shortened: as §1
Saccharomyces cerevisiae [6] = assay: Growth inhibition of Saccharomyces cerevisiae expressing wild type erg6 in glucose medium after 48 hrs
Saccharomyces cerevisiae [7] = assay: Growth inhibition of RAD52 deficient Saccharomyces cerevisiae RS322 carrying pRAD52 in galactose medium after 48 hrs
Saccharomyces cerevisiae [8] = assay: Growth inhibition of RAD52 deficient Saccharomyces cerevisiae RS322 carrying pRAD52 in glucose medium after 48 hrs

| Structure (SMILES) | IC50 (Saccharomyces cerevisiae [1]) [µg/mL] | IC50 (Saccharomyces cerevisiae [2]) [µg/mL] | IC50 (Saccharomyces cerevisiae [3]) [µg/mL] | IC50 (Saccharomyces cerevisiae [4]) [µg/mL] | IC50 (Saccharomyces cerevisiae [5]) [µg/mL] | IC50 (Saccharomyces cerevisiae [6]) [µg/mL] | IC50 (Saccharomyces cerevisiae [7]) [µg/mL] | IC50 (Saccharomyces cerevisiae [8]) [µg/mL] |
| --- | --- | --- | --- | --- | --- | --- | --- | --- |
| CC[C@@]1(O)C(=O)OCc2c1cc1n(c2=O)Cc2cc3ccccc3nc2-1 [CAMPTOTHECIN] | > 100 | 0.06 (≈ 0.172 µM) | 0.014 (≈ 0.0402 µM) | > 100 | 0.16 (≈ 0.459 µM) | > 100 | 0.18 (≈ 0.517 µM) | > 100 |
| CC[C@@]1(O)C(=O)OCc2c1cc1n(c2=O)Cc2cc3c(CN(C)C)c(O)ccc3nc2-1 [TOPOTECAN] |  |  | 9.9 (≈ 23.5 µM) | > 100 |  |  |  |  |
